NR3A LBD binder = NR3A (human) ligand-binding domain modulation; NR3A LBD differential scanning fluorimetry, Tm shift; 0% = protein alone, 100% = glycine-bound protein; Tm shift relative to glycine control, % at 25 µM; 340,000 compounds, 2.5% hits; AID 1259313;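 active = melting temperature shift of at least 10% of the positive control shift, at one fixed dose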
EBI2 block = blocks human EBI2 receptor beta-arrestin signaling. inhibition, % at 5 µM. 360,000 compounds, 0.81% hits. EBI2 beta-arrestin recruitment, luminescence, 7a,25-OHC stimulated. AID 651636; in the data active = inhibition above about 38%;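 note: enzyme fragment complementation signal reports receptor beta-arrestin coupling in cells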
Target sequence (P32249 whole entry, looked up, the tested form may be a part): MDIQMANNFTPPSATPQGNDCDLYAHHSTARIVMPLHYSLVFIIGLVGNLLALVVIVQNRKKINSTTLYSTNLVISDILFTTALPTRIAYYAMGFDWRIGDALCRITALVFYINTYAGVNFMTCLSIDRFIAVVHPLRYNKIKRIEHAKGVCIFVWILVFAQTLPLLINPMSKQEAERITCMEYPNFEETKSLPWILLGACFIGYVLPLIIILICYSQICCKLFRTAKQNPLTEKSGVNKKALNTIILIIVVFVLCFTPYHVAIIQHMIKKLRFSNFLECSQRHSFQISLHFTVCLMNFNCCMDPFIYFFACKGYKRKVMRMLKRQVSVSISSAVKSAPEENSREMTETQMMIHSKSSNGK
MPTP inh = permeability transition pore inhibition; isolated mouse mitochondria, Ca2+ swelling absorbance, 30 min; inhibition, % at 10 µM; 360,000 compounds, 1.4% hits;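 active = inhibition of 50% or more, scaled per plate between neutral and stimulator controls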
SENP1 FRET inh = blocks the human SENP1 SUMO protease catalytic domain. inhibition, % at 10 µM. 360,000 compounds, 0.21% hits. recombinant SENP1 catalytic domain, CyPet-SUMO1-YPet FRET cleavage. AID 624204. Q9P0U3;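 active = inhibition at least 30% at 10 µM, raw YFP signal under a set limit, fluorescence ratio 0.5 to 1.5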
Target sequence (Q9P0U3 419-644 limits assumed): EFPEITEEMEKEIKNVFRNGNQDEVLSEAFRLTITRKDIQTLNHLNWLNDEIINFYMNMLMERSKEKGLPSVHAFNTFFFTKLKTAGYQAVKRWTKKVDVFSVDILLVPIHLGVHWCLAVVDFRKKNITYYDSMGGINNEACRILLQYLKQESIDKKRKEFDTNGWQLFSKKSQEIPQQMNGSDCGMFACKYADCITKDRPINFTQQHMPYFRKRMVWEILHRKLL
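material = recombinant human SENP1 catalytic domain, His6-tagged | quantity = 20 pM enzyme | reagent = 25 nM SUMO1 FRET substrate | compound dosing = 10 µM single point, 0.5% DMSO | timing = 50 min enzyme reaction, room temperature, light-protected | detection = FRET, CFP and YFP emission | control set = no-enzyme low, enzyme-DMSO high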
A number is an active result; . = inactive; / = no result shown. Sampled rows, rich in hits. Any-hit rate of the full collection: about 4.4%.

SMILES	NR3A LBD binder	EBI2 block	MPTP inh	SENP1 FRET inh
Cc1ccc(C(=O)Nc2ccc(C(=O)N/N=C/c3cccnc3)cc2)cc1	11	.	.	.
Cc1ccc(S(=O)(=O)Nc2ccc(N(C)S(=O)(=O)c3ccc(C)cc3)cc2)cc1	.	.	.	.
CCN1C[C@@H]2[C@@H]3C(=O)N(Cc4ccccc4)C(=O)[C@@H]3[C@](Cc3ccccc3)(C1=O)N2C(=O)c1ccc(Cl)cc1	.	.	.	.
CCc1ccccc1NC(=O)CN1CCN(C(=O)CN2C(=O)NC3(CCCCC3C)C2=O)CC1 (stereo not drawn)	20.8	.	.	.
CC1CC(CCC(=O)NC(=S)Nc2ccc(Cl)cn2)C(=O)O1 (stereo not drawn)	16	.	.	.
CC1(C(=O)O)CCCN1C(=O)c1cc2ccccc2s1 (stereo not drawn)	/	.	.	.
COc1ccc(-c2coc3cc(O)cc(O)c3c2=O)cc1	11.9	.	.	.
CCOC(=O)C(Oc1ccc2c(-c3ccccc3)cc(=O)oc2c1C)c1ccccc1 (stereo not drawn)	14	.	.	.
O=C(O)CN1C(=O)/C(=C/C=C/c2ccccc2)SC1=S	21	.	.	.
Cc1cc(-c2ccc(Br)cc2)n[nH]1	.	.	.	.
CNC(=S)NNC(=O)CSCc1c(Cl)cccc1Cl	.	.	.	.
N#Cc1ccccc1NC(=O)CN(Cc1ccccc1)Cc1ccccc1	16	.	.	.
O=C(NNC(=O)c1c(O)c2ccccc2[nH]c1=O)c1ccccc1Br	.	.	.	.
CCN(Cc1nc2ccccc2c(=O)[nH]1)C(=O)COc1ccccc1Cc1ccccc1	11	.	.	.
COc1ccc(C(=O)Nc2ccc(NC(=O)c3ccco3)cc2)cc1	16	.	.	.
COc1cccc(C(=O)N(C)CC(=O)Nc2cccc3ccccc23)c1	.	.	.	.
CCc1ccc(-n2nc3ccc(NC(=O)c4ccc5c(c4)OCO5)cc3n2)cc1	15	.	.	.
CN(C)C(CNC(=O)c1cc2ccccc2o1)c1ccco1 (stereo not drawn)	.	.	.	.
C=CCN(c1ccccc1OC)S(=O)(=O)c1cccc(C(=O)OCC(=O)c2c[nH]c3ccccc23)c1	29	.	.	.
COCCn1c(SCC(=O)c2c(N)n(C3CC3)c(=O)[nH]c2=O)nc2ccccc21	.	.	.	.
O=C(c1cc(C2CC2)on1)N1CCN(C(c2ccccc2)c2ccccc2)CC1	.	.	.	.
CCOc1ccc(NC2=C(Cl)C(=O)N(C3CCCCC3)C2=O)cc1	17	.	.	.
CCOC(=O)C1C(C(C)=O)=C(c2ccccc2)c2ccccc2N1S(=O)(=O)C(F)(F)F (stereo not drawn)	11	.	.	.
Cc1cc(=O)[nH]c2ccc(S(=O)(=O)N3CCOCC3)cc12	.	.	.	.
O=C(NC(c1ccccc1)c1ccc2ccccc2n1)C1CCN(CCOc2ccc(Cl)cc2Cl)CC1 (stereo not drawn)	/	.	.	.
SMILES	NR3A LBD binder	EBI2 block	MPTP inh	SENP1 FRET inh
CCOc1ccc(C(=O)CCC(=O)N(CC)CC(=O)NCc2ccc(Cl)cc2)cc1	13	.	.	.
CCN(CC)CCCNC(=O)c1cc2c(-c3cccc(OC)c3)nn(C)c2s1	11	.	.	.
O=C(Nc1cccc(C(F)(F)F)c1)NC1CCN(S(=O)(=O)c2ccc(F)cc2)CC1	19.2	.	.	.
COc1ccc(/C=N/NC(=O)c2[nH]c(C)c(C(=O)N/N=C/c3ccc(OC)cc3)c2C)cc1	.	.	.	.
O=C(COc1ccccc1[N+](=O)[O-])Nc1ccc(NC(=O)c2cc3ccccc3o2)cc1	12.2	.	.	.
COC(=O)c1ccc(N2CCN(C)CC2)c(NC(=O)COc2cccc(C)c2)c1	.	.	.	.
Cc1ccc(-c2csc(NC(=O)CN3CC(C)OC(C)C3)n2)cc1 (stereo not drawn)	.	.	.	.
CCN1CCN(C(=O)c2cc3ccc(OC)cc3[nH]2)CC1	.	.	.	.
C#CCNc1cc(-c2ccccc2)nc2ncnn12	.	.	.	.
Cn1nc(C(=O)N2CCN(S(=O)(=O)c3ccccc3)CC2)c2ccccc2c1=O	11.6	.	.	.
Cc1ccc(C(C(=O)NC(C)(C)C)N(Cc2ccccc2)C(=O)c2snc(C(N)=O)c2N)o1 (stereo not drawn)	.	.	.	.
O=C(COc1ccc2ccccc2c1Br)NNC(=O)Nc1ccccc1	10	.	.	.
O=C(Nc1cccnc1Cl)c1noc2c1CCc1ccccc1-2	.	.	.	.
CSCC(=O)NS(=O)(=O)c1ccc(C)cc1	.	.	.	.
Cc1ccc(S(=O)(=O)Nc2ccc(-c3csc(-c4ccccc4)n3)cc2)cc1	24.4	.	.	.
Fc1cccc(F)c1/C=N/Nc1ccccn1	.	.	.	.
O=C(COC(=O)CCSc1ccc(Cl)cc1)NCCc1ccccc1	16	.	.	.
COC(=O)CNC(c1ccccc1)c1cc(Br)ccc1NS(=O)(=O)c1ccccc1 (stereo not drawn)	.	.	.	.
O=C(Cc1cccs1)Nc1nc2c(ccc3ccccc32)s1	11	.	.	.
O=C(Cc1ccc(NC(=O)C2CCCN(C(=O)C3CCC3)C2)cc1)Nc1cccc(C(=O)N2CCCC2)c1 (stereo not drawn)	.	.	.	.
CCN(CC)Cc1ccc(OC)c(Cl)c1	13.9	.	.	.
CNC(=O)c1cc(S(=O)(=O)Nc2ccc(C)cc2C)ccc1C	14.1	.	.	.
COc1ccc(N=c2scc(C)n2CCCN2CCCC2=O)cc1	.	.	.	.
Cc1ccc2nc(NC(=O)c3ccc4ncsc4c3)sc2c1	18	.	.	.
CC(=O)Oc1cc(O)c2c(=O)c(OC(C)=O)c(-c3ccc(OC(C)=O)c(OC(C)=O)c3)oc2c1	.	.	.	51
SMILES	NR3A LBD binder	EBI2 block	MPTP inh	SENP1 FRET inh
Cc1nc(NC(=O)CSc2ccc(-c3nc4ccccc4[nH]3)cn2)sc1C	19.6	.	.	.
Cc1ccc2oc(-c3ccc(NC(=O)c4cccnc4)cc3)nc2c1	35	.	.	.
COc1ccc(NC(=O)C2Cc3c(-c4ccc(NC(C)=O)cc4)ccnc3O2)cc1OC (stereo not drawn)	/	.	.	.
COc1ccc(NC(=O)c2cc3ccccc3o2)cc1	.	.	.	.
CCOc1ccc2[nH]c(C(=O)N/N=C/c3ccc(OC)cc3)cc2c1	/	.	.	.
CC(C)CN(CC(C)C)S(=O)(=O)N1CCC(C(=O)NCc2ccc3c(c2)OCO3)CC1	.	.	.	.
COc1c2c(c(OC)c3c1c(=O)c1ccccc1n3C)OCO2	.	.	.	.
NS(=O)(=O)c1ccc(NC(=O)COc2cccc3ccccc23)cc1	15.8	.	.	.
Cc1ccc(S(=O)(=O)/N=C2\C=C(NS(=O)(=O)c3ccccc3)C(=O)c3ccccc32)c(C)c1	.	.	.	.
COc1ccccc1OCCCOc1c(C)cc(C)cc1Br	16	.	.	.
CC(Nc1ccc(N2CCOCC2)cc1)C(=O)N1c2ccccc2CC1C (stereo not drawn)	.	.	.	.
COc1ccc(-c2cc(C(F)(F)F)c3c(N)c(C(=O)NCCSC)sc3n2)cc1	.	.	.	.
